One data set is filed under the species Homo sapiens. In words: Selectivity ratio, ratio of IC50 for human recombinant MAOA to IC50 for human recombinant MAOB. Summed up:
(§1)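 Enzyme: insect-cell microsomal recombinant human MAO-A or -B (0.0075 mg/mL) in 100 mM potassium phosphate, pH 7.4, isotonic with KCl. Kynuramine 45 µM (MAO-A) or 30 µM (MAO-B), inhibitor 0–100 µM, 37 °C, 20 min. Reaction stopped with 2 N NaOH. 4-Hydroxyquinoline fluorescence read at ex 310/em 400 nm against a calibration curve. IC50 taken from one-site fits of six concentrations, in triplicate. Selectivity = IC50(MAO-A)/IC50(MAO-B).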

Data set [1] addresses T1, Amine oxidase [flavin-containing] A (Homo sapiens, UniProt P21397).
T1 sequence (P21397 whole entry): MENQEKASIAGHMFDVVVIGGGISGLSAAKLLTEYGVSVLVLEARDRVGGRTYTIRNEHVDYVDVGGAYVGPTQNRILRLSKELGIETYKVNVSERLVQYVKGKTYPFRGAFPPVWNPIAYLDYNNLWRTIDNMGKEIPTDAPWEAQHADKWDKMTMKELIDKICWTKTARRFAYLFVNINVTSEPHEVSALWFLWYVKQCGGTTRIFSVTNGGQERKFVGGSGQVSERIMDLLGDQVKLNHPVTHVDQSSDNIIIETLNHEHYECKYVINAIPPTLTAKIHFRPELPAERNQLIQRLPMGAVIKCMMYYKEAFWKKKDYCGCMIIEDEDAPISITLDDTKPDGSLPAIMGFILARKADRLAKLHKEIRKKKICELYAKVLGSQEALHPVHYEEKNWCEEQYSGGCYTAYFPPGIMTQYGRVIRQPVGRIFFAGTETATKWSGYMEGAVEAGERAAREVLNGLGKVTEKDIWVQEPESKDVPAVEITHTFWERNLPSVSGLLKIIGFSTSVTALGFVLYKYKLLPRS
In words: Inhibition of human recombinant MAOA using kynuramine as substrate by fluorescence assay. Summed up:
as §1

For data set [2], the target named is T1, Amine oxidase [flavin-containing] A. The experiment in a line: Reversible Inhibition of human recombinant MAOA using kynuramine as substrate at 2 times IC50 up to 60 mins. The note with it: 1 h. Summed up:
(§2)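 Recombinant human MAO-A or -B (0.015–0.03 mg/mL) was preheated at 37 °C for 60 min in total and preincubated with inhibitor at about 2× its IC50 for 0, 15, 30 or 60 min in pH 7.4 potassium phosphate. Mixtures were diluted 2-fold with kynuramine (45 µM MAO-A, 30 µM MAO-B) and incubated 15 min at 37 °C. Residual 4-hydroxyquinoline formation was read by fluorescence.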

Data set [3] has the same target. In words: Inhibition of human recombinant MAOA using kynuramine as substrate at 11.56 uM after 60 mins by fluorescence assay. The note with it: 1 h. In short, it runs like this: as §2
Data set [4] addresses T2, Amine oxidase [flavin-containing] B (Homo sapiens, UniProt P27338).
T2 sequence (P27338 whole entry): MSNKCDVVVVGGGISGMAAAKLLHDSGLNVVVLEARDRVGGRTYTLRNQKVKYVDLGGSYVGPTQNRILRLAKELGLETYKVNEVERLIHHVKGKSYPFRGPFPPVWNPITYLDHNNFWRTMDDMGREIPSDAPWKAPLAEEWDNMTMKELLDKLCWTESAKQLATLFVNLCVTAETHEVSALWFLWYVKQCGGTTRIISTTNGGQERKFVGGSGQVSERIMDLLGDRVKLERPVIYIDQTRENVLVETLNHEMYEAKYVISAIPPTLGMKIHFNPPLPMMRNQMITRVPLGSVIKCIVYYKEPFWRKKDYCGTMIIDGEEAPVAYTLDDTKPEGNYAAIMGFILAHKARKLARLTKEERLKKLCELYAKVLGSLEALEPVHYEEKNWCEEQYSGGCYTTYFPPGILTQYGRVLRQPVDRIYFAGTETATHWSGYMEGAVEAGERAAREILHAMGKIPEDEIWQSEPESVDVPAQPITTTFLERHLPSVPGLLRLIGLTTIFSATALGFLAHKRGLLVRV
The experiment in a line: Inhibition of human recombinant MAOB using kynuramine as substrate by fluorescence assay. Summed up: as §1

In data set [5] the target is T1, Amine oxidase [flavin-containing] A. The experiment in a line: Time dependent inhibition of human recombinant MAOA using kynuramine as substrate at 11.56 uM by fluorescence assay. In short, it runs like this: as §2
For data set [6] the target is unchanged. The experiment in a line: Inhibition of human recombinant MAOA at 100 uM using kynuramine as substrate by fluorescence assay. Summed up:
as §1

Data set [7] has as its target T2, Amine oxidase [flavin-containing] B. In words: Inhibition of human recombinant MAOB at 100 uM using kynuramine as substrate by fluorescence assay. Summed up: as §1
The target is the same in data set [8]. The experiment in a line: Competitive inhibition of human recombinant MAOB using kynuramine as substrate at 0.04 to 0.16 uM by Lineweaver burk plot analysis. Summed up:
(§3)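 Insect-cell microsomal recombinant human MAO-A or -B, 0.015 mg/mL, in potassium phosphate buffer (100 mM, pH 7.4, isotonic with KCl). Initial rates were measured with four kynuramine concentrations (15–90 µM), without inhibitor and with three inhibitor levels (MAO-A 1.31–5.22 µM; MAO-B 0.04–0.16 µM). Lineweaver–Burk plots were fitted by linear regression.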

Data set [9] deals with T1, Amine oxidase [flavin-containing] A. The experiment in a line: Inhibition of human recombinant MAOA using kynuramine as substrate at 5.22 uM after 60 mins by fluorescence assay. The note with it: 1 h. In short, it runs like this:
as §2

For data set [10], the target named is T2, Amine oxidase [flavin-containing] B. In words: Inhibition of human recombinant MAOB using kynuramine as substrate at 0.32 uM after 60 mins by fluorescence assay. The settings on record: 1 h. In short, it runs like this: as §2
Data set [11] has as its target T1, Amine oxidase [flavin-containing] A. In words: Time dependent inhibition of human recombinant MAOA using kynuramine as substrate at 5.22 uM by fluorescence assay. In short, it runs like this:
as §2

Data set [12] has as its target T2, Amine oxidase [flavin-containing] B. In words: Time dependent inhibition of human recombinant MAOB using kynuramine as substrate at 0.32 uM by fluorescence assay. Summed up: as §2
Data set [13] deals with T1, Amine oxidase [flavin-containing] A. The experiment in a line: Competitive inhibition of human recombinant MAOA using kynuramine as substrate at 1.31 to 5.22 uM by Lineweaver burk plot analysis. In short, it runs like this:
as §3

Data set [14] has as its target T2, Amine oxidase [flavin-containing] B. In words: Reversible Inhibition of human recombinant MAOB using kynuramine as substrate at 2 times IC50 up to 60 mins. The note with it: 1 h. In short, it runs like this:
as §2

Data set [15] has the same target. The experiment in a line: Inhibition of human recombinant MAOB using kynuramine as substrate at 5.94 uM after 60 mins by fluorescence assay. The settings on record: 1 h. In short, it runs like this:
as §2

Data set [16] has the same target. The experiment in a line: Time dependent inhibition of human recombinant MAOB using kynuramine as substrate at 5.94 uM by fluorescence assay. Summed up: as §2

This note sets out measurements from ChEMBL document CHEMBL1926675, “Thio- and aminocaffeine analogues as inhibitors of human monoamine oxidase” (Bioorg Med Chem, 2011).

Molecules are shown by their SMILES. pIC50: −log10 of the molar value.

In general, pIC50 refers to the negative decadic logarithm of the IC50, by convention in mol/L.

Turning to `Cn1c(=O)c2c(nc(NCCc3cccc(Cl)c3)n2C)n(C)c1=O`, the Ratio IC50 in the data set filed under Homo sapiens was 0.2. In addition, the pIC50 in data set [1] is 5.24; in data set [4], 4.61. Besides, the results for the “inhibition (INH)” value in [2] and in data set [3] were “Active” and “Not Active”, respectively. For the same compound, the TDI entry in [5] is “Not Active”.
Consider `Cn1c(=O)c2c(nc(NCCCc3ccccc3)n2C)n(C)c1=O`, for which the IC50 entry in data set [6] and in [7] was “Not Active” in each case.
Consider `Cn1c(=O)c2c(nc(SCc3ccc(F)cc3)n2C)n(C)c1=O`, for which the Ratio IC50 in the data set filed under Homo sapiens is 13.8. Also, the results for the pIC50 in [1] and in data set [4] were 5.32 and 6.46, respectively.
Regarding `Cn1c(=O)c2c(nc(SC3CCCCC3)n2C)n(C)c1=O`, the Ratio IC50 in the data set listed under Homo sapiens was 1.9. The negative-log IC50 (pIC50) in data set [1] is 4.61; in data set [4] it was 4.88.
Take `Cn1c(=O)c2c(nc(NCCCCc3ccccc3)n2C)n(C)c1=O`: the Ratio IC50 in the data set listed under Homo sapiens came to 3.2. In addition, the results for the negative-log IC50 (pIC50) in [1] and in [4] were 4.51 and 5.02, respectively.
`CC(C)CCSc1nc2c(c(=O)n(C)c(=O)n2C)n1C`: the Ratio IC50 in the data set filed under Homo sapiens was 5.8. For the same compound, the negative-log IC50 (pIC50) in [1] is 4.82; in data set [4], 5.58.
With `Cn1c(=O)c2c(nc(NCc3ccccc3)n2C)n(C)c1=O`, the IC50 result in [6] and in [7] was “Not Active” each time.
As to `Cn1c(=O)c2c(nc(SC3CCCC3)n2C)n(C)c1=O`, in the data set listed under Homo sapiens, the Ratio IC50 stood at 0.4. The pIC50 in data set [1] is 5.03; in [4], 4.68.
Take `Cn1c(=O)c2c(nc(SCc3ccc(Br)cc3)n2C)n(C)c1=O`: the “inhibition (INH)” value in [8] is on record as “Active”; in data set [2] it was “Active”; in data set [9] it was “Not Active”; in [10] it was “Not Active”; in [13] it was “Active”; in data set [14] it was “Active”. The Ratio IC50 in the data set filed under Homo sapiens was 15.7. In addition, the negative-log IC50 (pIC50) was 5.58 in data set [1] and 6.78 in data set [4]. For the same compound, the TDI entry in [11] and in data set [12] was “Not Active” each time.
Turning to `Cn1c(=O)c2c(nc(Sc3ccc4ccccc4c3)n2C)n(C)c1=O`, the Ratio IC50 in the data set filed under Homo sapiens is 1. For the same compound, the negative logarithm of the IC50 (pIC50) in data set [1] and in data set [4] was 5.44 each time.
As to `CN(CCc1ccccc1)c1nc2c(c(=O)n(C)c(=O)n2C)n1C`, in the data set listed under Homo sapiens, the Ratio IC50 came to 6.4. Besides, the pIC50 was 3.97 in data set [1] and 4.77 in data set [4].
Regarding `CN(CCCCc1ccccc1)c1nc2c(c(=O)n(C)c(=O)n2C)n1C`, the Ratio IC50 in the data set filed under Homo sapiens came to 12.7. The pIC50 in [1] is 4.42; in data set [4] it was 5.53. The “inhibition (INH)” value in data set [15] is recorded as “Not Active”; in data set [14] it was “Active”. For the same compound, in data set [16], the TDI result is recorded as “Not Active”.
In the case of `Cn1c(=O)c2c(nc(Nc3ccccc3)n2C)n(C)c1=O`, the IC50 result in data set [6] and in data set [7] was “Not Active” each time.
`Cn1c(=O)c2c(nc(NCCc3ccccc3)n2C)n(C)c1=O`: in the data set filed under Homo sapiens, the Ratio IC50 was 2.6. The pIC50 in data set [1] was 4.34; in [4], 4.75.
Take `COc1ccc(CSc2nc3c(c(=O)n(C)c(=O)n3C)n2C)cc1`: the IC50 entry in data set [6] and in data set [7] was “Not Active” each time.
Consider `Cn1c(=O)c2c(nc(Sc3ccccc3)n2C)n(C)c1=O`, for which the Ratio IC50 in the data set listed under Homo sapiens amounted to 1.7. The pIC50 is 4.25 in [1] and 4.48 in [4].
The corresponding values for `Cn1c(=O)c2c(nc(SCCc3ccccc3)n2C)n(C)c1=O` are 91.9, 4.69 and 6.65.
For the compound `Cn1c(=O)c2c(nc(SCc3ccc(Cl)cc3)n2C)n(C)c1=O`, in the data set filed under Homo sapiens, the Ratio IC50 was 14.4. In addition, the figures for the negative-log IC50 (pIC50) in data set [1] and in [4] were 5.56 and 6.72, respectively.
For `Cn1c(=O)c2c(nc(NC3CCCC3)n2C)n(C)c1=O`, the IC50 entry in data set [6] and in data set [7] was “Not Active” in each case.
As to `Cn1c(=O)c2c(nc(SCCOc3ccccc3)n2C)n(C)c1=O`, the Ratio IC50 in the data set listed under Homo sapiens is 46.7. The negative logarithm of the IC50 (pIC50) in data set [1] is 4.81; in [4] it was 6.48.
Consider `Cn1c(=O)c2c(nc(NCCc3ccccn3)n2C)n(C)c1=O`, for which, in data set [6], the IC50 entry is “Not Active”. For the same compound, in [4], the negative-log IC50 (pIC50) is 4.71.
Regarding `Cn1c(=O)c2c(nc(SCc3ccccc3)n2C)n(C)c1=O`, the Ratio IC50 in the data set listed under Homo sapiens was determined as 4.4. Further, the negative-log IC50 (pIC50) was 5.09 in data set [1] and 5.73 in data set [4].
